A word on the inhibition: it is the relative decrease from the control value, in per cent.

Assay [1] concerns the target T1, Cytosolic phospholipase A2 (Homo sapiens) (UniProt P47712).
T1 sequence (whole entry): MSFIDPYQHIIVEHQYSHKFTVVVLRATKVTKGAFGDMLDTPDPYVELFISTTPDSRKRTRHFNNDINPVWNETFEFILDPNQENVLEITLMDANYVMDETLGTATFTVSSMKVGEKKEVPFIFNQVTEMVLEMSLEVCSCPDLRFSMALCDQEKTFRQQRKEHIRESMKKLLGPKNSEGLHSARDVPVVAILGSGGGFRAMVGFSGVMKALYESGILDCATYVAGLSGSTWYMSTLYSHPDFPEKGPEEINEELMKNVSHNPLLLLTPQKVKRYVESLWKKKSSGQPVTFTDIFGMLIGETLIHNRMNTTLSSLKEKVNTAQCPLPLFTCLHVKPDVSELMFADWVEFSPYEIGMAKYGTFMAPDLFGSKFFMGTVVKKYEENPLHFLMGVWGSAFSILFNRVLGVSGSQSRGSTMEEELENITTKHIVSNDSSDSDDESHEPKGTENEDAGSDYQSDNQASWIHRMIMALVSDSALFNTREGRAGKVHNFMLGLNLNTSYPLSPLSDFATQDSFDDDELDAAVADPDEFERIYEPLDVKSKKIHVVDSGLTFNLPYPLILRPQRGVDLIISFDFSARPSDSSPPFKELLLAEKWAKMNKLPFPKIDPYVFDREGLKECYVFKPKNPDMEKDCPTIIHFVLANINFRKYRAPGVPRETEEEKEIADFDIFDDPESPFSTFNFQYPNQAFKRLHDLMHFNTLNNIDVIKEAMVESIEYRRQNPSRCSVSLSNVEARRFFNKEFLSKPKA
The experiment in a line: Inhibition of human group 4A cytosolic Ca2+-dependent phospholipase A2 at 0.091 mole fraction by modified Dole assay. The method in brief: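 Buffer: 100 mM HEPES pH 7.5, 90 μM CaCl2, 2 mM DTT, 0.1 mg/ml BSA. Inhibitor present at 0.091 mole fraction of the total substrate interface; percent inhibition determined.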

Assay [2] addresses T2, 85/88 kDa calcium-independent phospholipase A2 (Homo sapiens) (UniProt O60733).
T2 sequence (whole entry): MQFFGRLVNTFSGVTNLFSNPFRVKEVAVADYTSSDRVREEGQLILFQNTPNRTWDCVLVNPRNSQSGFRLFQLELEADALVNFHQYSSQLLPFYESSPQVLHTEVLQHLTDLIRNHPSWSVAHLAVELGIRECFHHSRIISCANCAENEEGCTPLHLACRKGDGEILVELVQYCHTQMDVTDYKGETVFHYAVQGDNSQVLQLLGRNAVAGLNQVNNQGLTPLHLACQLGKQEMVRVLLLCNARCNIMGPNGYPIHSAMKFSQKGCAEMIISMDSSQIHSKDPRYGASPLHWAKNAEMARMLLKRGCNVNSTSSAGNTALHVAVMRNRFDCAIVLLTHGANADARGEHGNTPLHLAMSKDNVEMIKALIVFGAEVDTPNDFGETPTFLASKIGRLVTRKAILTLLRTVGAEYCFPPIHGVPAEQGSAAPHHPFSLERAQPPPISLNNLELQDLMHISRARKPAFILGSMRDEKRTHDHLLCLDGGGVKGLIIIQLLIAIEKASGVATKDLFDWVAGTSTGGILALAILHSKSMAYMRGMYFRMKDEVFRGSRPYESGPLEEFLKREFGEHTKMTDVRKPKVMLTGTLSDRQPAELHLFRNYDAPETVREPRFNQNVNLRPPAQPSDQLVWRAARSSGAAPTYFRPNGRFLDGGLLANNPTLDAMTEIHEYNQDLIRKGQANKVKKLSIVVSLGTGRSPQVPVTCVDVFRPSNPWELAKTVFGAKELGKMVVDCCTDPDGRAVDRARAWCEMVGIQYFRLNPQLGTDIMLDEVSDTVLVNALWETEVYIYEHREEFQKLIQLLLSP
The experiment in a line: Inhibition of human group 6A cytosolic Ca(2+)-independent phospholipase A2 at 0.091 mole fraction by modified Dole assay.

The target of assay [3] is T3, Phospholipase A2 group V (Homo sapiens) (UniProt P39877).
T3 sequence (whole entry): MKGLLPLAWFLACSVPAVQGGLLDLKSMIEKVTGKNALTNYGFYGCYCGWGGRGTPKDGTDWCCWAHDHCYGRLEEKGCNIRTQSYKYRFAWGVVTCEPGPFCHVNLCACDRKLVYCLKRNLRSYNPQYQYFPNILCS
Briefly: Inhibition of human group 5 Ca2+-dependent secretory phospholipase A2 at 0.091 mole fraction by modified Dole assay.

On to `CCCCCCCCCCCCCCC(=O)C(=O)NCCC(=O)OCC`, for which the inhibition in assay [1] came to 44%; in assay [2], 51%; in assay [3] it was 59%.

As to `CCCCCCCCCCCCCCC(=O)C(=O)NCCCCOCC`, the inhibition in assay [1] amounted to 62%; in assay [2] it was 51%; in assay [3], 64%.

Turning to `CCCCCCCCCCCCCCC(=O)C(=O)N[C@H](/C=C/C=C/C(=O)OCC)CCCC`, the inhibition in assay [1] turned out to be 64%; in assay [2] it was 74%; in assay [3], 52%.

For `CCCCCCCCCCCCCCC(=O)C(=O)NCCC(=O)OC`, the inhibition is less than 25% in assay [1], less than 25% in assay [2] and 48% in assay [3].

With `CCCCCCCCCCCCCCC(=O)C(=O)NCC(=O)OC(C)(C)C`, the values for the inhibition in assay [1], in assay [2] and in assay [3] were 80%, 53% and 82%, respectively.

Regarding `CCCCCCCCCCCCCCC(=O)C(=O)NCCCCC(=O)OC(C)(C)C`, the inhibition amounted to 74% in assay [1], 62% in assay [2] and 72% in assay [3].

`CCCCCCCCCCCCCCC(=O)C(=O)N[C@@H](CCCC)CCC(=O)OC`: the inhibition is 87% in assay [1], 78% in assay [2] and 86% in assay [3].

Consider `CCCCCCCCCCCCCCC(=O)C(=O)N[C@@H](CCCC)CCCCC(=O)OCC`, for which the inhibition in assay [1] was 62%; in assay [2], 66%; in assay [3] it was less than 25%.

As to `CC(C)(C)OC(=O)CCNC(=O)C(=O)CCCCCCc1ccccc1`, the inhibition in assay [1] was determined as 82%; in assay [2] it was 81%; in assay [3], 69%.

For the compound `CCCCCCCCCCCCCCC(=O)C(=O)NCCCC(=O)OCc1ccccc1`, the inhibition in assay [1] was 35%; in assay [2], less than 25%; in assay [3], 38%.

On to `CCCC[C@@H](CCC(=O)O)NC(=O)CCCCCCc1ccccc1`, for which the inhibition in assay [1], in assay [2] and in assay [3] was less than 25% throughout.

For `CCCC[C@H](CCC(=O)O)NC(=O)CCCCCCc1ccccc1`, the values for the inhibition in assay [1], in assay [2] and in assay [3] were less than 25%, less than 25% and 95%, respectively.

With `CCCCCCCCCCCCCCC(=O)C(=O)NCCC(=O)OC(C)(C)C`, the inhibition in assay [1] stood at 79%; in assay [2], 54%; in assay [3] it was 72%.

Consider `COC(=O)CNC(=O)CCCCCCc1ccccc1`, for which the inhibition in assay [1], in assay [2] and in assay [3] was less than 25% each time.

In the case of `CCCCCCCCCCCCCCC(=O)C(=O)NCCCCC(=O)OCC`, the values for the inhibition in assay [1], in assay [2] and in assay [3] were 31%, 35% and 47%, respectively.

As for `COC(=O)CNC(=O)C(=O)CCCCCCc1ccccc1`, the inhibition in assay [1] was determined as 54%; in assay [2], 31%; in assay [3], 30%.

As to `CCCCCCCCCCCCCCC(=O)C(=O)NCC(=O)OCC`, the figures for the inhibition in assay [1], in assay [2] and in assay [3] were 74%, 62% and 62%, respectively.

For `CCCCCCCCCCCCCCC(=O)C(=O)NCC(=O)OC`, the inhibition in assay [1] amounted to 62%; in assay [2] it was 45%; in assay [3], 52%.

`CCCCCCCCCCCCCCC(=O)C(=O)N[C@@H](C)CCC(=O)OC(C)(C)C`: the inhibition in assay [1] was found to be 85%; in assay [2], 72%; in assay [3], 87%.

Turning to `CCCCCCCCCCCCCCC(=O)C(=O)NCCCCC(=O)OC`, the inhibition in assay [1] was less than 25%; in assay [2], less than 25%; in assay [3], 42%.

On to `CCCCCCCCCCCCCCC(=O)C(=O)Nc1ccc(C(=O)OCC)cc1`, for which the results for the inhibition in assay [1], in assay [2] and in assay [3] were 87%, less than 25% and 78%, respectively.

In the case of `CC(C)(C)OC(=O)CCNC(=O)CCCCCCc1ccccc1`, the inhibition in assay [1] stood at 36%; in assay [2], 57%; in assay [3], 66%.

Consider `CCCCCCCCCCCCCCC(=O)C(=O)N[C@H](/C=C/C=C/C(=O)O)CCCC`, for which the inhibition in assay [1] was 85%; in assay [2], less than 25%; in assay [3] it was less than 25%.

For the compound `CCCCCCCCCCCCCCC(=O)C(=O)N[C@H](CCC(=O)OC)CC(C)C`, the inhibition in assay [1] is 83%; in assay [2], 65%; in assay [3], 65%.

Take `C=CCOC(=O)CCCNC(=O)C(=O)CCCCCCCCCCCCCC`: the inhibition amounted to 53% in assay [1], 63% in assay [2] and 38% in assay [3].

For the compound `CCCCCCCCCCCCCCC(=O)C(=O)NCCCC(=O)CCCC`, the inhibition in assay [1] was 32%; in assay [2] it was less than 25%; in assay [3] it was less than 25%.

For the origin of these results see ChEMBL document CHEMBL1152193, “Structure-activity relationships of natural and non-natural amino acid-based amide and 2-oxoamide inhibitors of human phospholipase A(2) enzymes” (Bioorg Med Chem, 2008).
